# From ChEMBL document CHEMBL2040747, “Synthesis and biological evaluation of isoxazole, oxazole, and oxadiazole containing heteroaryl analogs of biaryl ureas as DGAT1 inhibitors” (Eur J Med Chem, 2012)
# What was measured:
# [1] = target: Diacylglycerol O-acyltransferase 1 (Homo sapiens) (UniProt O75907); assay: Inhibition of human DGAT1 assessed as conversion of [14C]-oleoyl-CoA to [14C]-triglyceride at 1 uM after 10 mins by scintillation counting
# Mus musculus = assay: Antiobesity activity in Swiss mouse assessed as reduction in plasma triglyceride level at 3 mg/kg, po measured after 4 hrs by fat tolerance test; assay type: functional; parameters: scale not given: the % may be the effect or the level left
# Method in brief: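 Fasted Swiss mice (4-5 weeks, 25-30 g) gavaged with test compound at 3 mg/kg as a suspension in 0.5% CMC with Tween 80, or with vehicle. Olive oil bolus (10 ml/kg) given 1 h later. Plasma TG measured by kit at 1, 2, 3 and 4 h. AUC0-4h expressed relative to vehicle (100%). Mean ± SEM, n = 8.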
# [2] = Aqueous solubility of the compound at pH 7.4 after 24 hrs; assay type: physicochemical; conditions: aqueous medium
# Chain of Diacylglycerol O-acyltransferase 1 (Homo sapiens) (O75907 whole entry, looked up): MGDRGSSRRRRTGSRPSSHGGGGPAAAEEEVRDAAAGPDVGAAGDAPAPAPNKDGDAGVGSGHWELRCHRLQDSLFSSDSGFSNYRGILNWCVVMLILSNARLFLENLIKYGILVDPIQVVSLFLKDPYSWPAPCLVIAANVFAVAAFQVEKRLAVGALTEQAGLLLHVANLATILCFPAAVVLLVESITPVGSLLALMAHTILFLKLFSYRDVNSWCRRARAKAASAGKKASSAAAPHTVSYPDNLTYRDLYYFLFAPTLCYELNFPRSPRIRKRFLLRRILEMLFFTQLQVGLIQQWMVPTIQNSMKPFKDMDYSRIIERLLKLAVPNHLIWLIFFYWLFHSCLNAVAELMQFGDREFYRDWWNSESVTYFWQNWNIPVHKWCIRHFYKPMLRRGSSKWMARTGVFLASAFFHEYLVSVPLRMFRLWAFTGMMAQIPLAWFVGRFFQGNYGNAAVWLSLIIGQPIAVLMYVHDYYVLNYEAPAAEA
SMILES,inhibition [1] [%],solubility at 24 h [2] [µg/mL],Activity (Mus musculus) [%]
CC(C)[C@H](NC(=O)c1nc(-c2ccc(NC(=O)Nc3cccc(Cl)c3)cc2)no1)C(=O)O,71,,
Cc1ccc(NC(=O)Nc2ccc(-c3cc(C(=O)N[C@H](C(=O)O)C(C)C)on3)cc2)cc1C,83,,
CC(C)[C@H](NC(=O)c1cc(-c2ccc(NC(=O)Nc3ccc(Cl)cc3)cc2)no1)C(=O)O,84,,
Cc1ccc(NC(=O)Nc2ccc(-c3cnc(C(=O)N[C@H](C(=O)O)C(C)C)o3)cc2)cc1C,69,,
CC(C)[C@H](NC(=O)c1cc(-c2ccc(NC(=O)[C@H](O)c3ccccc3)cc2)no1)C(=O)O,59,,
CC(C)[C@H](NC(=O)c1ncc(-c2ccc(NC(=O)Nc3cccc(C(F)(F)F)c3)cc2)o1)C(=O)O,75,,
CC(C)[C@H](NC(=O)c1cc(-c2ccc(NC(=O)Nc3ccccc3Cl)cc2)no1)C(=O)O,90,,
CC(C)[C@H](NC(=O)c1ncc(-c2ccc(NC(=O)Nc3ccc(Cl)cc3)cc2)o1)C(=O)O,59,,
CC(C)[C@H](NC(=O)c1cc(-c2ccc(NC(=O)Nc3ccc(Cl)cc3Oc3ccccc3)cc2)no1)C(=O)O,91,140,35
CC(C)[C@H](NC(=O)c1cc(-c2ccc(NC(=O)Nc3ccc(Cl)cc3F)cc2)no1)C(=O)O,90,,
CC(C)[C@H](NC(=O)c1cc(-c2ccc(NC(=O)Nc3cccc(Cl)c3)cc2)no1)C(=O)O,84,,
CC(C)[C@H](NC(=O)c1cc(-c2ccc(NC(=O)Nc3cccc(C(F)(F)F)c3)cc2)no1)C(=O)O,85,,
CC(C)[C@H](NC(=O)c1ncc(-c2ccc(NC(=O)Nc3ccccc3Cl)cc2)o1)C(=O)O,80,,
CC(C)[C@H](NC(=O)c1ncc(-c2ccc(NC(=O)Nc3ccc(Cl)cc3Oc3ccccc3)cc2)o1)C(=O)O,91,,
CC(C)[C@H](NC(=O)c1nc(-c2ccc(NC(=O)Nc3cccc(C(F)(F)F)c3)cc2)no1)C(=O)O,48,,
CC(C)[C@H](NC(=O)c1cc(-c2ccc(NC(=O)C(=O)Nc3cccc(C(F)(F)F)c3)cc2)no1)C(=O)O,16,,
CC(C)[C@H](NC(=O)c1ncc(-c2ccc(NC(=O)Nc3ccc(Cl)cc3F)cc2)o1)C(=O)O,70,,
CC(C)[C@H](NC(=O)c1nc(-c2ccc(NC(=O)Nc3ccccc3Cl)cc2)no1)C(=O)O,62,,
CC(C)[C@H](NC(=O)c1ncc(-c2ccc(NC(=O)Nc3cccc(Cl)c3)cc2)o1)C(=O)O,72,,
Cc1ccccc1S(=O)(=O)NC(=O)Nc1ccc(-c2cc(C(=O)N[C@H](C(=O)O)C(C)C)on2)cc1,26,,
CC(C)[C@H](NC(=O)c1cc(-c2ccc(NS(=O)(=O)c3c(F)cccc3F)cc2)no1)C(=O)O,23,,

# The next lines start with results.
inhibition [1] [%],solubility at 24 h [2] [µg/mL],SMILES,Activity (Mus musculus) [%]
75,,CC(C)[C@H](NC(=O)c1nc(-c2ccc(NC(=O)Nc3ccc(F)cc3F)cc2)no1)C(=O)O,
44,,CC(C)[C@H](NC(=O)c1cc(-c2ccc(NC(=O)c3ccc(F)cc3)cc2)no1)C(=O)O,
,10,CC(C)[C@H](NC(=O)c1ccc(-c2ccc(Nc3nc4ccc(F)cc4s3)cc2)cc1)C(=O)O,84
61,,CC(C)[C@H](NC(=O)c1nc(-c2ccc(NC(=O)Nc3ccc(F)cc3)cc2)no1)C(=O)O,
78,,CC(C)[C@H](NC(=O)c1cc(-c2ccc(NC(=O)Nc3ccc(F)cc3)cc2)no1)C(=O)O,
80,380,Cc1ccc(NC(=O)Nc2ccc(-c3cc(C(=O)N[C@H](C(=O)O)C(C)C)on3)cc2)cc1,79
40,,CC(C)[C@H](NC(=O)c1nc(-c2ccc(NC(=O)Nc3ccc(Cl)cc3)cc2)no1)C(=O)O,
85,,CC(C)[C@H](NC(=O)c1cc(-c2ccc(NC(=O)Nc3ccc(F)cc3F)cc2)no1)C(=O)O,
,60,CC(C)[C@H](NC(=O)c1cc(-c2ccc(Nc3nc4ccc(F)cc4s3)cc2)no1)C(=O)O,29
,430,COc1ccc(NC(=O)Nc2ccc(-c3cc(C(=O)N[C@H](C(=O)O)C(C)C)on3)cc2)cc1,90
61,,Cc1ccc(NC(=O)Nc2ccc(-c3noc(C(=O)N[C@H](C(=O)O)C(C)C)n3)cc2)cc1,
72,,CC(C)[C@H](NC(=O)c1cc(-c2ccc(NC(=S)Nc3ccccc3F)cc2)no1)C(=O)O,
18,,CC(C)[C@H](NC(=O)c1cc(-c2ccc(OCc3ccc(F)cc3)cc2)no1)C(=O)O,
